UBC9 SUMO inh: blocks human SUMOylation mediated by UBC9. inhibition, % at 35 µM. P63279. 290,000 compounds, 0.36% hits. HTRF SUMOylation assay, SAE1/SAE2 + UBC9, in vitro; in the data active = inhibition above about 50%, passing the limit was not always enough
Target sequence (P63279 whole entry, looked up): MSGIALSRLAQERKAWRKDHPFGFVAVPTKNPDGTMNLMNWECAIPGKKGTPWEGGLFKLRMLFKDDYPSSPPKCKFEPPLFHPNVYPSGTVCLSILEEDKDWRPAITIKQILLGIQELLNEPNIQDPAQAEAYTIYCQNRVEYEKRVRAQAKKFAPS
TDP2 absorb: blocks human TDP2 phosphodiesterase activity | O95551 | recombinant TDP2, T5PNP hydrolysis, p-nitrophenol absorbance 415 nm | inhibition, % at 12.8 µM | 370,000 compounds, 0.34% hits | AID 720702;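 active = inhibition above the mean of all tested compounds plus 3 SD, set per campaign, cut at about 25% in these data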;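 also: 0% = DMSO with enzyme and 100% = buffer with substrate but no TDP2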
Target sequence (O95551 whole entry, looked up): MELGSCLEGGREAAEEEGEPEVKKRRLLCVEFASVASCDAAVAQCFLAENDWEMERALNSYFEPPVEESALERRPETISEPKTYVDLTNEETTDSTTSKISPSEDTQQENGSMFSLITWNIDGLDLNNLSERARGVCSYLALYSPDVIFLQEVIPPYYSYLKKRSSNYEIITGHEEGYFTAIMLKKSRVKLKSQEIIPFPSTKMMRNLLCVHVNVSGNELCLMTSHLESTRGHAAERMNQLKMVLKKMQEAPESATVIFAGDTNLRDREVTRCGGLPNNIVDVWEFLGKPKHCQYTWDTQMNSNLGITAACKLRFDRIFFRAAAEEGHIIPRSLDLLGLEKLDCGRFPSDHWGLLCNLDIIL
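System: recombinant human TDP2 / Amount: 120 nM TDP2 per well / Also added: 5 mM T5PNP chromogenic substrate / Doses: 12.8 µM single point, 1% DMSO / Incubation: 2 h at 37 °C / Detection: p-Nitrophenol epi absorbance / Evaluation: % inhibition relative to enzyme-containing and enzyme-free wells / Repeats: singlicate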
Fh CTSL1 inh: counter-screen for PFM18AAP inhibitors: inhibitors of F. hepatica cathepsin L1; recombinant F. hepatica cathepsin L1, Z-Leu-Arg-MCA fluorescence; inhibition, % at 5.96 µM; 300,000 compounds, 0.49% hits; AID 1906;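 active = inhibition above the mean of all tested compounds plus 3 SD, set per screening campaign, cut at about 17% in these data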;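 also: 0% = plate median of test compound wells and 100% = 1 µM Z-Phe-Ala-diazomethylketone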
NSD2 inh: NSD2 (human) methyltransferase inhibition | O96028 | NSD2 peptide methylation, AlphaScreen, 120 min | inhibition, % at 12.5 µM | 310,000 compounds, 0.54% hits | AID 743445; in the data active = inhibition above about 50%
TDP2 confirm: human TDP2 inhibition, confirmation. 1,100 compounds, 22% hits. AID 743263. shares compounds with TDP2 absorb. recombinant human TDP2, absorbance read-out. inhibition, % at 12.8 µM; in the data active = inhibition above about 25%;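 also: 0% = vehicle with enzyme and 100% = no enzyme buffer only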
Active calls of the source: *; . = not tested or not shown. The list is not random: actives were taken first. Their share in the collection is about 1.2%.

SMILES | UBC9 SUMO inh | TDP2 absorb | Fh CTSL1 inh | NSD2 inh | TDP2 confirm
O=C(/C=C/c1ccc(O)cc1)c1ccccc1 | 8.3 | 9.7 | -8.6 | 25.3 | .
N#CC1=C(N)Oc2n[nH]c(-c3cccs3)c2C1c1ccncc1 (configuration not stated) | 13.4 | 15.9 | 3.1 | 0.5 | .
O=C(/C=C/c1ccc(O)cc1)c1ccc(NC2=C(N3CCCCC3)C(=O)c3ccccc3C2=O)cc1 | 47.7 | 48.6* | 32.8* | 13.3 | 45.0*
Cc1[nH]n(-c2ccc(Cl)cc2)c(=O)c1/C=N/c1nnc(-c2ccccc2)s1 | 25.1 | 37.3* | 1.4 | 0.0 | 19.7
COC(=O)c1cccc(C(=O)N2CCCC(C(=O)c3cccc(OC(C)C)c3)C2)c1 (configuration not stated) | -8.3 | 27.7* | -0.3 | 28.2 | 7.0
COc1ccc(OC)c(NC(=O)CCN2C(=O)c3ccccc3C2=O)c1 | -2.4 | 0.8 | . | -0.9 | .
CCCCC(=O)Nc1nnc(SCC(=O)NC2CC2)s1 | -8.3 | 39.1* | -3.3 | -2.2 | 2.8
COc1cc(NC(=O)CSc2nc(C)cc(=O)[nH]2)cc(OC)c1 | . | -0.5 | . | . | .
C[C@H](CO)N1C[C@H](C)[C@@H](CN(C)Cc2cccc(O)c2)OCc2cnnn2CCCC1=O | . | 1.8 | . | . | .
O=[N+]([O-])c1ccc(CN2CCN(c3ccccc3Cl)CC2)o1 | 7.3 | 27.2* | 2.1 | 6.0 | 17.9
CCCOc1ccc(N)cc1N | 43.4 | 29.5* | 3.3 | 67.9* | 21.8
CC(=O)c1ccc(NC(=O)CNC2CCCCC2)cc1 | 8.7 | 26.3* | 1.5 | 0.1 | 2.1
Cc1cccc(C(=O)NC2C(=O)NNC2c2ccc(Cl)cc2)c1 (configuration not stated) | 74.6 | 30.4* | -1.0 | 3.4 | 10.5
N#Cc1ccccc1S(=O)(=O)N1CCN(CC(O)COc2ccccc2F)CC1 (configuration not stated) | 2.0 | 28.5* | 7.2 | -1.4 | 8.2
COc1cccc(NC(=O)COC(=O)CNC(=O)C2CCCCC2)c1 | . | 4.3 | . | -2.3 | .
O=C(NCCO)Nc1ccc2nsnc2c1 | 34.0 | -7.9 | -0.7 | 1.0 | .
O=C(COC(=O)c1ccccc1SCC(=O)N1CCCC1)NC1CCCCC1 | . | 26.0* | -0.7 | 4.2 | 4.3
O=S1(=O)c2ccc(N3CCSCC3)cc2Oc2ccccc2CN1Cc1cn(Cc2ccc(F)cc2)nn1 | . | -8.8 | . | . | .
O=C(Nc1ccc(NC(=O)c2ccco2)cc1)c1ccco1 | -1.5 | 28.4* | -2.0 | 21.4 | 8.8
C/C(=C\C(=O)c1ccccc1)Nc1ccc(N2CCOCC2)cc1 | 9.7 | 33.4* | -3.1 | -0.4 | -5.9
CC(C)NC(=O)C1(C)Cc2c(-c3ccc(N(C)C)cc3)ccnc2O1 (configuration not stated) | . | 7.3 | . | 2.1 | .
Cc1ccccc1SCC(=O)Nc1ccc(N2CCOCC2)cc1 | -2.4 | -1.7 | 1.9 | 2.7 | .
COc1ccc(OC)c(S(=O)(=O)Oc2ccc(N)c3ccccc23)c1 | . | 33.1* | -5.4 | 2.5 | -0.1
CC(C)(C)NC(=O)C(c1ccco1)N(C(=O)Cn1nnc(-c2ccc(F)cc2)n1)c1ccccc1 (configuration not stated) | . | 3.7 | 11.8 | . | .
N#Cc1ccc(NC(=O)COC(=O)C2CCC2)cc1 | . | 11.0 | . | . | .
SMILES | UBC9 SUMO inh | TDP2 absorb | Fh CTSL1 inh | NSD2 inh | TDP2 confirm
COc1cc(N)c2ncccc2c1SC | . | 44.7* | . | 7.7 | 3.0
Cc1ccc(NC(=O)C2CCN(S(=O)(=O)c3ccccc3)CC2)cc1 | -7.2 | 30.4* | 0.5 | -2.7 | 5.5
O=C(CSc1nnc(-c2ccco2)c(-c2ccco2)n1)c1ccccc1 | 86.8 | -2.9 | 6.2 | 4.4 | .
Cc1ccc2oc(=O)c3cnn(CC(=O)N(CCC(C)C)Cc4ccco4)c3c2c1 | 11.1 | 0.7 | 7.1 | . | .
CC(C)COC(=O)N1CCN(S(=O)(=O)c2ccc3c(c2)CCC3)CC1 | . | 2.5 | . | -2.2 | .
Cc1[nH]n(-c2ccccc2)c(=O)c1/C=N/N1CCOCC1 | -0.9 | 16.7 | 11.2 | 8.7 | .
COc1ccc(C)cc1NC(=S)NN1CCN(C)CC1 | -3.2 | 29.0* | -3.8 | -3.7 | 0.7
CC1OC2CC(=O)OC2C2=C1C(=O)c1c(O)cccc1C2=O (configuration not stated) | . | 41.9* | . | . | 44.4*
Cc1cc(C)n2c(NC3CCCCC3)c(CC(C)C)nc2n1 | . | -4.9 | . | . | .
Cc1ccc(NC(=S)Nc2cccc3cnccc23)cc1C | 95.5 | 11.5 | -3.2 | 21.5 | .
O=C(Cc1ccc(Cl)cc1)Nc1ncc([N+](=O)[O-])s1 | 9.0 | 6.0 | . | 3.1 | .
Cc1ccc(-n2c(C)cc(/C=N/NC(=O)CC3(C)OCCO3)c2C)c(C)c1 | 15.1 | -0.6 | 1.9 | 1.1 | .
Cc1ccc(NC2=C(NC(=O)c3ccccc3)C(=O)c3ccccc3C2=O)cc1Cl | 4.1 | 29.3* | 1.7 | 32.2 | 16.8
CCn1cnc2c1c(=O)n(CC(=O)OC)c(=O)n2Cc1ccccc1 | -0.3 | 8.0 | -1.8 | -2.1 | .
CCCC#C/C(CCC)=C1\c2ccccc2C(=O)N1c1ccccc1 | . | 1.8 | . | . | .
CN1CCN(CC(=O)Nc2nc3ccccc3s2)CC1 | 11.6 | 25.1* | 0.3 | 1.2 | 3.0
O=C(c1ccccc1OC(F)F)N1CCN(S(=O)(=O)/C=C/c2ccccc2)CC1 | . | . | . | -2.4 | .
CN(CCOc1ccccc1)CC(=O)Nc1ccc(S(=O)(=O)N2CCCC2)cc1 | 22.9 | 30.0* | -2.4 | . | -4.6
C/C(CC(=O)NCCCN1CCOCC1)=N\NC(=O)COc1ccc(C)cc1 | 9.4 | -0.9 | -3.0 | -1.4 | .
CCOC(=O)c1c(S(=O)(=O)NCC(=O)Nc2ccccc2F)c(C)n(C)c1C | . | 24.7* | 2.8 | 1.5 | 7.4
O=C(COC(=O)c1cccs1)NC1CC1 | . | . | . | -1.0 | .
Cc1ccc(C=NNc2nc3c([nH]2)c(=O)n(C)c(=O)n3C)cc1 | . | -3.5 | . | -0.9 | .
COc1cc(NC(C)=O)c2ncccc2c1NC(C)=O | 17.6 | -8.6 | -2.9 | -2.0 | .
COC(=O)C1=C(C)N(C)C(=NCc2ccc3c(c2)OCO3)NC1c1ccc(Cl)cc1 (configuration not stated) | . | -5.5 | . | . | .
CCCCC(Sc1nc(N)c(NC(=O)c2ccc(OCC)cc2)c(=O)[nH]1)C(=O)O (configuration not stated) | 20.7 | 8.3 | 4.0 | -2.8 | .
N#Cc1ccc(OCc2ccc(C(=O)O)o2)cc1 | 7.1 | 25.6* | -3.9 | -0.6 | 1.6
CC1=CC(C)(C(Cl)(Cl)Cl)C(C)=CC1=NO (configuration not stated) | . | -0.2 | . | -0.3 | .
CCOC(=O)N[C@H](C(=O)N1CCC[C@H]1C(=O)NC1CCCC1)C1CCCCC1 | . | -3.5 | . | . | .
COc1cc(NC(C)CCCN)c2ncccc2c1 (configuration not stated) | . | 64.2* | 6.7 | . | 18.0
